The values that follow come from ChEMBL document CHEMBL3243960.

The structures appear in SMILES notation. The source made the active and inactive calls. The calls are words filed in the database; no cut-off is given here.

Experiment [1] addresses T1, Asparagine synthetase [glutamine-hydrolyzing] (Homo sapiens) (UniProt P08243).
T1 sequence (whole entry): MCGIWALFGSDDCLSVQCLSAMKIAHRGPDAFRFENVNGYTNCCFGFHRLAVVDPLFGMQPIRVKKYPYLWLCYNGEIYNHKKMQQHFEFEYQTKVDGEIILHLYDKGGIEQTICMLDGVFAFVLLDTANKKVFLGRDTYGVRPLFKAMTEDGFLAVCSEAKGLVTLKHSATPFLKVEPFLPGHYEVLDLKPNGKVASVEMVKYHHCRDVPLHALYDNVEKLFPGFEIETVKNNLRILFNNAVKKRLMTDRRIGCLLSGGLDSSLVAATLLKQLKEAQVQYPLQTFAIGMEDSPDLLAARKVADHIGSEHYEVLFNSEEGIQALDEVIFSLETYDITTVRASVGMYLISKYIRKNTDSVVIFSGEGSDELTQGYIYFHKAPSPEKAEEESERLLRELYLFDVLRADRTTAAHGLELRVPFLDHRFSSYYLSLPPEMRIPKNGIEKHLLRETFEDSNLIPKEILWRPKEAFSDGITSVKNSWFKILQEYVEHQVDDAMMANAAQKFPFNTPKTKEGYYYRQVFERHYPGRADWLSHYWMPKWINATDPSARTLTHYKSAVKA
Nature of the experiment: Inhibition of asparagine synthetase in human KB cells at 1 mM. It is filed as cell-based.

Experiment [2] deals with T2, Asparagine synthetase [glutamine-hydrolyzing] (Rattus norvegicus) (UniProt P49088).
T2 sequence (whole entry): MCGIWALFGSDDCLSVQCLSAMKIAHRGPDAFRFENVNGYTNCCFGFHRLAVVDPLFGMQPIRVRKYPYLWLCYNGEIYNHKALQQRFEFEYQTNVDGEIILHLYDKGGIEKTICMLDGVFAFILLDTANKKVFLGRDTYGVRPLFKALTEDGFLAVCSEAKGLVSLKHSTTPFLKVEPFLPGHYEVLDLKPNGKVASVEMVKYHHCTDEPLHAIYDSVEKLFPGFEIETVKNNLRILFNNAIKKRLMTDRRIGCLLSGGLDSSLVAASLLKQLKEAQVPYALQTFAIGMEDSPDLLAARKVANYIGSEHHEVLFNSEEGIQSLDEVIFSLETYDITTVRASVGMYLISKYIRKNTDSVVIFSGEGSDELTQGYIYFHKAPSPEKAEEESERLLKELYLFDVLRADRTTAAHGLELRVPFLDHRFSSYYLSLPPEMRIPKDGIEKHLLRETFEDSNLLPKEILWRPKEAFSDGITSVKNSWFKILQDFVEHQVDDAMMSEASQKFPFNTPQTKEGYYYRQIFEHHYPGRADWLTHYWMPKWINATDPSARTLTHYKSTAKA
Nature of the experiment: Inhibition of asparagine synthetase isolated from rat bearing Novikoff hepatoma cells using [14C]-L-aspartic acid as substrate at 2 mM incubated 15 mins prior to substrate addition measured after 30 mins. The method in brief:
(§1)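 ASase partially purified from excised rat Novikoff hepatoma (specific activity 0.51 μmol asparagine/mg protein/30 min). Enzyme and inhibitor were preincubated with 100 μmol Tris at pH 8.0 for 15 min at 37 °C. L-glutamine (20.0 μmol), L-aspartic acid (2.0 μmol) and L-aspartic acid-¹⁴C (2×10⁶ dpm) were then added and incubated 30 min at 37 °C. Isolated L-asparagine-¹⁴C was counted by scintillation. Percent inhibition came from duplicates on three separate days with fresh inhibitor solutions.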

Experiment [3] concerns the target T3, Asparagine synthetase [glutamine-hydrolyzing] (Mus musculus) (UniProt Q61024).
T3 sequence (whole entry): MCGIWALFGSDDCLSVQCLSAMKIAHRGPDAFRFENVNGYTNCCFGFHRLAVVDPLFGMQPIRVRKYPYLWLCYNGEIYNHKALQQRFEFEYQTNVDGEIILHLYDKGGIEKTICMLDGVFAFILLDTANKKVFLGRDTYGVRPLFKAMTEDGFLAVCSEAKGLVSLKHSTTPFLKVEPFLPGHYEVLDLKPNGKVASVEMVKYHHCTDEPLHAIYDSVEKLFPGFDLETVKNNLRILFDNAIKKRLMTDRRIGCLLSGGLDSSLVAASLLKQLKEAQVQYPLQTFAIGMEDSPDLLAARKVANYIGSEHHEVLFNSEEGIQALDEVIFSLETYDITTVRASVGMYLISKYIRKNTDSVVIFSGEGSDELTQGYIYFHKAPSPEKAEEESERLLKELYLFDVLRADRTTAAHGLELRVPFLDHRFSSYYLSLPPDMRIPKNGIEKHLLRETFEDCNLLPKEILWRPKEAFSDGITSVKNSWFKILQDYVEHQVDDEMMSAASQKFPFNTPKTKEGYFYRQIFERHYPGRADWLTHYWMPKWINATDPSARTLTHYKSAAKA
The experiment in a line: Inhibition of asparagine synthetase in mouse L5178Y/AR cells at 10 mM. It is filed as cell-based.

The next experiment relates to P388. The experiment in a line: Antitumor activity against mouse P388 cells […] in mouse assessed as increase in life span. It is filed as functional. The method in brief:
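In vivo screen run by the National Cancer Institute Drug Research and Development Program in CDF₁ mice bearing P-388 lymphocytic leukemia, an asparaginase-resistant line. The read-out was increase in life span.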

In experiment [4] the target is T3, Asparagine synthetase [glutamine-hydrolyzing] (Mus musculus). The experiment in a line: Inhibition of asparagine synthetase in mouse L5178Y/AR cells at 1 mM. It is filed as cell-based.
The target in experiment [5] is T2, Asparagine synthetase [glutamine-hydrolyzing] (Rattus norvegicus). The experiment in a line: Inhibition of asparagine synthetase isolated from rat bearing Novikoff hepatoma cells using [14C]-L-aspartic acid as substrate at 1 mM incubated 15 mins prior to substrate addition measured after 30 mins. The essentials:
as §1

For experiment [6] the target is unchanged. The experiment in a line: Competitive inhibition of rat asparagine synthetase using L-aspartic acid as substrate incubated 15 mins prior to substrate addition measured after 30 mins by double reciprocal plot analysis. The essentials: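 Partially purified rat Novikoff hepatoma ASase was preincubated with inhibitor in Tris at pH 8.0 for 15 min at 37 °C. L-glutamine was then added with L-aspartic acid varied at 0.25, 0.50, 1.0 and 2.0 mM final, plus ¹⁴C-aspartate (2×10⁶ dpm/tube, 206 mCi/mmol), and incubated 30 min at 37 °C. L-asparagine-¹⁴C was measured. Double-reciprocal plots were fitted by least-squares regression.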

Usually inhibition stands for the share of the control response that was lost under treatment. `NC(CC(=O)NO)C(=O)O` (racemic) had an inhibition in experiment [1] of 36%.
Molecule `N[C@@H](CS(=O)(=O)NNC(=O)c1ccc(S(=O)(=O)F)cc1)C(=O)O` had an inhibition in experiment [2] of 43.1%. Also, the inhibition result in experiment [3] is “inactive”.
In experiment [2], `CCOC(=O)/C=C/C(=O)NNS(=O)(=O)C[C@H](N)C(=O)O` came in with an inhibition of 37.3%. For the same molecule, the inhibition result in experiment [3] was “inactive”. In addition, the result in the experiment with P388 was inactive.
The molecule `N[C@@H](CS(=O)(=O)NCc1ccc(S(=O)(=O)F)cc1)C(=O)O` gave an inhibition in experiment [2] of 29.5%. For the same molecule, in experiment [3], the inhibition result is “inactive”.
The molecule `N[C@@H](CS(N)(=O)=O)C(=O)O` yielded an inhibition in experiment [2] of 25.8%.
In experiment [2], `N[C@@H](CS(=O)(=O)NCCCl)C(=O)O` gave an inhibition of 0%. Further, the inhibition entry in experiment [4] is “inactive”.
For `N[C@@H](CS(=O)(=O)NO)C(=O)O`, the inhibition stood at 77.6% in experiment [5], 96.5% in experiment [2], 23% in experiment [4] and 81% in experiment [3]. The inhibition result in experiment [6] is “Active”. Besides, the outcome with P388 was inactive.
On to `N[C@@H](CC(=O)NO)C(=O)O`, for which the inhibition in experiment [2] stood at 15.8%. Also, the inhibition entry in experiment [6] was “inactive”.
